Calls of active or inactive are those of the source. No cut-off for these calls is given here.
Assays:
Interstitial collagenase [1] = biological target: T1, Interstitial collagenase (Homo sapiens, UniProt P03956)
[2] = biological target: T2, Matrix metalloproteinase-9 (Homo sapiens, UniProt P14780)
[3] = biological target: T3, Disintegrin and metalloproteinase domain-containing protein 17 (Homo sapiens, UniProt P78536)
Collagenase 3 [4] = biological target: T4, Collagenase 3 (Homo sapiens, UniProt P45452)
THP-1 = experiment: Inhibition of LPS-stimulated TNFalpha production in human THP1 cells at 3 uM by ELISA; assay type: functional
Interstitial collagenase [5] = biological target: T1, Interstitial collagenase; experiment: Inhibition of MMP1 at 10 uM
In short: (§1)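 Cell-free assay on isolated enzyme (MMP-1, MMP-9, MMP-13 or TACE). Percent inhibition was read at a single 10 μM inhibitor concentration, with samples run in triplicate and the mean reported. Full dose-response curves were generated only where inhibition at 10 μM reached 60%.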

Collagenase 3 [6] = biological target: T4, Collagenase 3; experiment: Inhibition of MMP13 at 10 uM
In short: as §1

[7] = biological target: T2, Matrix metalloproteinase-9; experiment: Inhibition of MMP9 at 10 uM
In short: as §1

[8] = biological target: T3, Disintegrin and metalloproteinase domain-containing protein 17; experiment: Inhibition of TACE at 10 uM
In short: as §1

Mus musculus [9] = experiment: Inhibition of LPS-stimulated TNFalpha production in mouse model at 10 mg/kg, po; assay type: functional, organism-based; parameters: dose 10 mg/kg
In short: (§2)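 Mice received the compound orally. LPS was injected 30 min after dosing. Blood was drawn 1 h after LPS, and serum TNF-α was measured by ELISA. Results are expressed as % inhibition of LPS-induced TNF-α.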

Mus musculus [10] = experiment: Inhibition of LPS-stimulated TNFalpha production in mouse model at 100 mg/kg, po at 12 hrs; assay type: functional
Mus musculus [11] = experiment: Inhibition of LPS-stimulated TNFalpha production in mouse model at 100 mg/kg, po at 1 hrs; assay type: functional
In short: as §2

T3 sequence (P78536 whole entry, the tested form may be a part): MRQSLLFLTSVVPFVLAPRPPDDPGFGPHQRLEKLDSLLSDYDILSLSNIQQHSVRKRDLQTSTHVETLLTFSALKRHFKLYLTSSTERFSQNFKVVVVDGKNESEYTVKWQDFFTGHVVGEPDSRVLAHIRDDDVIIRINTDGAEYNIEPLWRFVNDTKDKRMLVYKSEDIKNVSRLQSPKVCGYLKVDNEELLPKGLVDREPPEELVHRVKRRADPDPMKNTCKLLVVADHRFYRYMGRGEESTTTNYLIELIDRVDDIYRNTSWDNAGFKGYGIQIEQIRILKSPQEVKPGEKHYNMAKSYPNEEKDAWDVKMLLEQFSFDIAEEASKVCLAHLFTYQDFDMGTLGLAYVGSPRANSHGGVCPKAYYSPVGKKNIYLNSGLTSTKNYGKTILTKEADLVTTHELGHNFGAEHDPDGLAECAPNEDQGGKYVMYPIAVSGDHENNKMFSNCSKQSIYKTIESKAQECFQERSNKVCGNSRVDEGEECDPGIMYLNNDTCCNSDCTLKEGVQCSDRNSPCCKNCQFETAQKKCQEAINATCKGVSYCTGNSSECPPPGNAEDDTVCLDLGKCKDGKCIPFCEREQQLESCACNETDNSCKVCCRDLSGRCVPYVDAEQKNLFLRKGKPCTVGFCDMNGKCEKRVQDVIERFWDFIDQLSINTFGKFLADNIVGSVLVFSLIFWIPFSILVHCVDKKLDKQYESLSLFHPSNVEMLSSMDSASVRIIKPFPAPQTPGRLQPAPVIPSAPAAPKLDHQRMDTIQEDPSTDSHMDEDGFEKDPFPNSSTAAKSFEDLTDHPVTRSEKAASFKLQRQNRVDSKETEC
T2 sequence (P14780 whole entry, the tested form may be a part): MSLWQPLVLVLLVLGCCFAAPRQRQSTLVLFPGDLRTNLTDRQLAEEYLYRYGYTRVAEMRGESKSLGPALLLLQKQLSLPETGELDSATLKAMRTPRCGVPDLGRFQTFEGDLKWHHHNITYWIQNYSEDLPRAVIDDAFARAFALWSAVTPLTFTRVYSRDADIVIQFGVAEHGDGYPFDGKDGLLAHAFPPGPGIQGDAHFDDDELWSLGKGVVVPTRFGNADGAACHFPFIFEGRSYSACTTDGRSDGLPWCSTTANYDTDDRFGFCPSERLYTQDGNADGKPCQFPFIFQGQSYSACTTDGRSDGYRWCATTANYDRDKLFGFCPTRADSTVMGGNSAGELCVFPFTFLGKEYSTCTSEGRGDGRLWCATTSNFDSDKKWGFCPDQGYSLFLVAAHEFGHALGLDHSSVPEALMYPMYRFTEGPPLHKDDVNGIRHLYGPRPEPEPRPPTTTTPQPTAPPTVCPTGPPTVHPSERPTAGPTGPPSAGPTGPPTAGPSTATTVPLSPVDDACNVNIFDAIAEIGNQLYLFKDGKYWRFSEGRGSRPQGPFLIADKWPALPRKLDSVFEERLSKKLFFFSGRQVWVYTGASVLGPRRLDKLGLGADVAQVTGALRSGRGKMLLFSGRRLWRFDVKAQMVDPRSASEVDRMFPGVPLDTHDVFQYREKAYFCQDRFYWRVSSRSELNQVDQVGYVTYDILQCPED
T1 sequence (P03956 whole entry): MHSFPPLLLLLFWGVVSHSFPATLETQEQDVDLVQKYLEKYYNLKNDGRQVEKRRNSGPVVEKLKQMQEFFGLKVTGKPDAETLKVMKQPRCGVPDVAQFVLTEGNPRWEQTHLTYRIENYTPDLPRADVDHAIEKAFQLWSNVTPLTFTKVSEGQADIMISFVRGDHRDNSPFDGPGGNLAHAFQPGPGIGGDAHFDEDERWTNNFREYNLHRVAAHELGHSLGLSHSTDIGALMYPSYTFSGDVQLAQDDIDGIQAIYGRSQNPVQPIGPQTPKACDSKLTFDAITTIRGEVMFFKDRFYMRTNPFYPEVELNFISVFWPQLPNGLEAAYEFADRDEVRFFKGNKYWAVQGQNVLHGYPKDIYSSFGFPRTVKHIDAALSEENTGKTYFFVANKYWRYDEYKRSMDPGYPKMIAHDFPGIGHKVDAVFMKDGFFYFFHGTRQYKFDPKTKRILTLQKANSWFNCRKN

| Structure (SMILES) | IC50 (Interstitial collagenase [1]) [µM] | IC50 [2] [µM] | IC50 [3] [µM] | IC50 (Collagenase 3 [4]) [µM] | inhibition at 3 µM (THP-1) [%] | further results |
| --- | --- | --- | --- | --- | --- | --- |
| CC#CCOc1ccc(S(=O)(=O)C(CCCCCC)C(=O)NO)cc1 (stereo not drawn) | > 10 | 2.5 | 0.075 | 0.5 | 6 | – |
| CCCCCCC(Sc1ccc(OC)cc1)C(=O)NO (stereo not drawn) | – | – | – | – | – | inhibition (Interstitial collagenase [5]): 9%; inhibition (Collagenase 3 [6]): 55%; inhibition [7]: 67% |
| CC#CCOc1ccc([S@@](=O)[C@H](C(=O)NO)c2ccccc2)cc1 | > 10 | > 10 | 0.074 | > 10 | 4 | – |
| CCC#CCOc1ccc(S(=O)(=O)C2(C(=O)NO)CCN(Cc3ccc(Br)cc3)CC2)cc1 | – | – | – | – | 0 | inhibition (Interstitial collagenase [5]): 51%; inhibition (Collagenase 3 [6]): 40%; inhibition [7]: 41% |
| CC#CCOc1ccc(SC2(C(=O)NO)CCN(C(=O)OC(C)(C)C)CC2)cc1 | – | – | – | – | 0 | inhibition (Interstitial collagenase [5]): 24%; inhibition [8]: 38%; inhibition [7]: 25% |
| CC#CCOc1ccc(S(=O)(=O)C(C(=O)NO)C(C)C)cc1 (stereo not drawn) | 5.14 | 1.26 | – | 0.107 | – | – |
| CC#CCOc1ccc([S+]([O-])C(C(=O)NO)c2ccccc2)cc1 (single isomer, unassigned) | > 10 | > 10 | – | > 10 | 74 | – |
| CC#CCOc1ccc(S(=O)(=O)C2(C(=O)NO)CCN(Cc3ccc(Br)cc3)CC2)cc1 | 3.37 | – | – | – | – | – |
| CC#CCOc1ccc([S@@](=O)[C@H](C(=O)NO)c2ccc(OC)cc2)cc1 | > 10 | > 10 | 0.048 | > 10 | 12 | – |
| CC#CCOc1ccc(S(=O)(=O)C(C(=O)NO)C2CCNCC2)cc1 (stereo not drawn) | > 10 | > 10 | – | > 10 | – | – |
| CC#CCOc1ccc([S+]([O-])C(C(=O)NO)c2ccc(OC)cc2)cc1 (single isomer, unassigned) | > 10 | > 10 | 0.017 | > 10 | – | – |
| CC#CCOc1ccc(SC(C(=O)NO)C2CCCCC2)cc1 (stereo not drawn) | > 10 | 3 | – | 2 | 5 | – |
| CC#CCOc1ccc(S(=O)(=O)C(C(=O)NO)C2CCOCC2)cc1 (stereo not drawn) | > 10 | > 10 | – | > 10 | – | – |
| CCCCCC[C@@H](C(=O)NO)[S@+]([O-])c1ccc(OC)cc1 (relative stereo) | 1.15 | 0.186 | 0.03 | 0.072 | – | – |
| CC#CCOc1ccc(S(=O)(=O)C2(C(=O)NO)CCN(Cc3ccc(OC)cc3)CC2)cc1 | – | – | – | – | – | Activity (Mus musculus [9]): inactive; inhibition in vivo at 100 mg/kg (Mus musculus [10]): 24%; inhibition in vivo at 100 mg/kg (Mus musculus [11]): 91% |
| CC#CCOc1ccc(SC(CCCCCC)C(=O)NO)cc1 (stereo not drawn) | > 10 | – | – | – | 5 | – |
| CC#CCOc1ccc(S(=O)(=O)C(C(=O)NO)C2CCN(C(C)=O)CC2)cc1 (stereo not drawn) | > 10 | > 10 | 0.119 | > 10 | 31 | – |
| CC#CCOc1ccc(S(=O)(=O)C2(C(=O)NO)CCN(CC)CC2)cc1 | – | – | 0.08 | – | 35 | inhibition (Interstitial collagenase [5]): 44%; inhibition [7]: 31% |
| CC#CCOc1ccc(S(=O)(=O)C(C(=O)NO)C2CCCCC2)cc1 (stereo not drawn) | > 10 | > 10 | – | – | – | – |
| CC#CCOc1ccc(SC2(C(=O)OCC)CCN(C(=O)OC(C)(C)C)CC2)cc1 | – | – | – | – | 0 | inhibition (Interstitial collagenase [5]): 26%; inhibition (Collagenase 3 [6]): 32%; inhibition [8]: 67%; inhibition [7]: 21% |

| Structure (SMILES) | IC50 (Interstitial collagenase [1]) [µM] | IC50 [2] [µM] | IC50 [3] [µM] | IC50 (Collagenase 3 [4]) [µM] | inhibition at 3 µM (THP-1) [%] | further results |
| --- | --- | --- | --- | --- | --- | --- |
| CC#CCOc1ccc(SC(C(=O)NO)C(C)C)cc1 (stereo not drawn) | > 10 | > 10 | – | > 10 | 13 | – |
| CCCCCC#CCOc1ccc(S(=O)(=O)C2(C(=O)NO)CCN(Cc3ccc(Br)cc3)CC2)cc1 | – | – | – | – | 0 | inhibition (Interstitial collagenase [5]): 33%; inhibition (Collagenase 3 [6]): 60%; inhibition [7]: 59% |
| CC#CCOc1ccc(S(=O)(=O)C2(C(=O)NO)CCN(Cc3ccccc3)CC2)cc1 | 2.64 | – | – | – | – | – |
| C#CCOc1ccc(S(=O)(=O)C2(C(=O)NO)CCN(Cc3ccc(Br)cc3)CC2)cc1 | – | 0.006 | – | 0.003 | 7 | – |
| CC#CCOc1ccc([S@+]([O-])[C@H](CCCCCC)C(=O)NO)cc1 | 3.2 | 1 | 0.012 | 0.15 | 35 | – |
| CC#CCOc1ccc(S(=O)(=O)C(C(=O)NO)C2CCSCC2)cc1 (stereo not drawn) | > 10 | > 10 | 0.113 | > 10 | 15 | – |
| CC#CCOc1ccc([S@@+]([O-])[C@@H](CCCCCC)C(=O)NO)cc1 | 3 | 1.5 | 0.004 | 0.9 | 67 | – |
| C#CCOc1ccc(S(=O)(=O)C2(C(=O)NO)CCN(Cc3ccccc3)CC2)cc1 | 0.096 | 0.018 | 0.069 | 0.007 | 0 | – |
| CC#CCOc1ccc(SC(C(=O)NO)c2ccc(OC)cc2)cc1 (stereo not drawn) | > 10 | > 10 | – | > 10 | 3 | – |
| CC#CCOc1ccc(S(=O)(=O)C(C(=O)NO)C2CCN(C(=O)C3CC3)CC2)cc1 (stereo not drawn) | > 10 | > 10 | 0.054 | > 10 | 71 | – |
| CCCCCC[C@@H](C(=O)NO)[S@@+]([O-])c1ccc(OC)cc1 (relative stereo) | 1.51 | 0.148 | 0.375 | 0.018 | – | – |
| COc1ccc(S(=O)(=O)C2(C(=O)NO)CCN(Cc3ccc(Br)cc3)CC2)cc1 | – | – | – | – | 0 | – |
| CC#CCOc1ccc(S(=O)(=O)C(C(=O)NO)C2CCN(C(=O)c3ccccc3)CC2)cc1 (stereo not drawn) | > 10 | > 10 | 0.233 | > 10 | 28 | – |
| CC#CCOc1ccc(S(=O)(=O)C(C(=O)NO)c2ccccc2)cc1 (stereo not drawn) | 4.57 | 0.124 | 0.094 | 0.068 | 68 | – |
| CC#CCOc1ccc(SC(C(=O)NO)c2ccccc2)cc1 (stereo not drawn) | > 10 | > 10 | – | > 10 | 14 | – |
| CC#CCOc1ccc([S@@+]([O-])[C@H](C(=O)NO)C(C)C)cc1 | 6.48 | 0.399 | – | – | – | – |
| O=C(NO)C1(S(=O)(=O)c2ccc(OCC#CCN3CCOCC3)cc2)CCN(Cc2ccc(Br)cc2)CC1 | – | – | – | – | 0 | inhibition (Interstitial collagenase [5]): 16%; inhibition (Collagenase 3 [6]): 63%; inhibition [7]: 20% |
| CC#CCOc1ccc(S(=O)(=O)C(C(=O)NO)C2CC[S+]([O-])CC2)cc1 (stereo not drawn) | > 10 | > 10 | 0.039 | > 10 | 14 | – |
| CCCCOc1ccc(S(=O)(=O)C2(C(=O)NO)CCN(Cc3ccc(Br)cc3)CC2)cc1 | 3.96 | 0.01 | 0.072 | 0.005 | 6 | – |
| CC#CCOc1ccc(S(=O)(=O)C(C(=O)NO)c2ccc(OC)cc2)cc1 (stereo not drawn) | > 10 | > 10 | 0.201 | 3.69 | – | – |
